# Measurements collected from several papers.
# Protocols differ between the studies behind these lines.
# Target: Myosin-IIIb (MYO3B, Homo sapiens, UniProt Q8WXR4)
# One construct used (Q8WXR4 1-1341): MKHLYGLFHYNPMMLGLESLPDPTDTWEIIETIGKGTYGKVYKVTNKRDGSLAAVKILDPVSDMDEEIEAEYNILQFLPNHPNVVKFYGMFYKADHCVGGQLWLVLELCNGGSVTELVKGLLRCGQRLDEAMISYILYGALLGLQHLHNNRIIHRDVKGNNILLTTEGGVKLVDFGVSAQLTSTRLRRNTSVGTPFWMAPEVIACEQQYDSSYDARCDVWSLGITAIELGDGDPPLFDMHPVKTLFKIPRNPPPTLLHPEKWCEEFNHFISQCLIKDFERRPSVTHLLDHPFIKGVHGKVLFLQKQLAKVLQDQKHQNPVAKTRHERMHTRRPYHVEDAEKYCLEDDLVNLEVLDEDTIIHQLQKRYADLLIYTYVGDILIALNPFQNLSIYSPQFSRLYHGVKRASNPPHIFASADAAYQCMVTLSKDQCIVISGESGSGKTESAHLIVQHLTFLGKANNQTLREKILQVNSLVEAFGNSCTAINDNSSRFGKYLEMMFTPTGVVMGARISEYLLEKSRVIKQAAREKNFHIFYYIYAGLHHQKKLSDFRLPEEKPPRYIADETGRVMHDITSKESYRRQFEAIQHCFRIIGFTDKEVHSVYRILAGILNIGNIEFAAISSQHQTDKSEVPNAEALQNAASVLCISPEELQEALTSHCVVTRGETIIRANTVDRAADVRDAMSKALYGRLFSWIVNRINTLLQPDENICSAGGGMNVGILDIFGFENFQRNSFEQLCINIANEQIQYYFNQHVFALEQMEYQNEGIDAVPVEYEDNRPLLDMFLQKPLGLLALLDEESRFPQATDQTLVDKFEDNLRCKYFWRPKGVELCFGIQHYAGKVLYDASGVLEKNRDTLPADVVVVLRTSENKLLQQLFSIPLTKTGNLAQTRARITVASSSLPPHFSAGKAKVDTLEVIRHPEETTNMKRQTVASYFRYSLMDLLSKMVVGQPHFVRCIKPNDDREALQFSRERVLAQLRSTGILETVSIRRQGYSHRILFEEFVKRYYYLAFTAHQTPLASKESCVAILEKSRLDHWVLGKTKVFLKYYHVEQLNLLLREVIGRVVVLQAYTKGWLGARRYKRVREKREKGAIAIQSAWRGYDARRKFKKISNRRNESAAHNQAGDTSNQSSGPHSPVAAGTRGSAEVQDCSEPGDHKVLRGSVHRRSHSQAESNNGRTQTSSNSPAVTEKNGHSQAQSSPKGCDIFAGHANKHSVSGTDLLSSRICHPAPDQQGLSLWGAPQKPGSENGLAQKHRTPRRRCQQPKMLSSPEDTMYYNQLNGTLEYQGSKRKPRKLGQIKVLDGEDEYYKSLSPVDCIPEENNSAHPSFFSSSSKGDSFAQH
Compound,effect on,method,concentration,remaining binding
COc1cnc(Nc2cccc(S(N)(=O)=O)c2)nc1N1CCN(c2ccccc2)CC1,binding,competition with immobilised ligand,1 µM,100%
C[C@@H](c1cccc(C#N)c1)n1cc(Cl)cc(C(N)=O)c1=N,binding,competition with immobilised ligand,1 µM,100%
COc1ncc2cc3ccccc3nc2c1C#N,binding,competition with immobilised ligand,5 µM,96%
CN(C)c1ncc(F)c(-c2cnn3ncccc23)n1,binding,,1 µM,100%
O=C(c1ccc(Nc2ncc(Cl)c(-c3cc4ccccc4s3)n2)cc1)N1CCC(N2CCCC2)CC1,binding,competition with immobilised ligand,1 µM,100%
O=C(N[C@H]1CCCCC/C=C\C2C[C@@]2(C(=O)O)NC(=O)[C@@H]2C[C@@H](Oc3ccncc3)CN2C1=O)OC1CCCC1 (stereo partly drawn),binding,competition with immobilised ligand,1 µM,38%
CCN1CCN(Cc2ccc(C(=O)Nc3ccc(C)c(Oc4ccc5c(c4)CC(=O)N5)c3)cc2C(F)(F)F)CC1,binding,competition with immobilised ligand,1 µM,100%
COc1cnc(Nc2cccc(S(N)(=O)=O)c2)nc1N1CCN(c2ccccc2)C(=O)C1,binding,competition with immobilised ligand,1 µM,94%
O=C(NCCCN1CCOCC1)c1ccc(Nc2nccc(-c3cc4ccccc4s3)n2)cc1,binding,competition with immobilised ligand,1 µM,100%
N#CC1(c2ccccn2)CCN(Cc2cc(C(=O)N3CCCC3)c(=O)n3ccccc23)CC1,cell-free assay,competition with immobilised ligand,1 µM,100%
CN(CCCC(F)(F)F)c1nccc(-c2cnn3ncccc23)n1,binding,,1 µM,92%
O=C(NCCCN1CCOCC1)c1ccc(Nc2ncc(Cl)c(-c3ccc(Cl)s3)n2)cc1,binding,competition with immobilised ligand,1 µM,100%
N[C@H]1CCN(c2nccc(-c3cnn4ncccc34)n2)C1,binding,,1 µM,100%
CCC(=O)N[C@@H]1CC[C@H](C(=O)N(C)c2ccc(-c3nc4ccccc4o3)cc2)C1,cell-free assay,competition with immobilised ligand,1 µM,100%
FC(F)(F)Oc1cccc(-c2cnc3ccc(-c4ccncc4)nn23)c1,cell-free assay,competition with immobilised ligand,5 µM,100%
C[C@H]1CCN(c2nccc(-c3cnn4ncccc34)n2)C1,binding,,1 µM,100%
C[C@@H]1CN(c2cc(-c3n[nH]c4ccc(OC5(C)CC5)cc34)ncn2)C[C@H](C)O1,cell-free assay,competition with immobilised ligand,0.1 µM,89%
COc1ccnn2ncc(-c3ccnc(N(C)C)n3)c12,binding,,1 µM,100%
O=C(Nc1c[nH]nc1C(=O)NC1CCNCC1)c1cc(F)cc(F)c1,binding,competition with immobilised ligand,1 µM,100%
CS(=O)(=O)c1cc(C2(NC(=O)c3cncc4c3cnn4-c3ccc(F)cc3)CC2)ccn1,cell-free assay,competition with immobilised ligand,1 µM,100%
CN(c1nccc(-c2cnn3ncccc23)n1)C1CC1,binding,,1 µM,83%
